What was measured:
[1] = target: T1, Vitamin D3 receptor (Sus scrofa) (UniProt A3RGC1); test: Binding affinity for porcine intestinal Vitamin D3 receptor (VDR) relative to 1,25(OH)2D3 (100)
T1 sequence (whole entry): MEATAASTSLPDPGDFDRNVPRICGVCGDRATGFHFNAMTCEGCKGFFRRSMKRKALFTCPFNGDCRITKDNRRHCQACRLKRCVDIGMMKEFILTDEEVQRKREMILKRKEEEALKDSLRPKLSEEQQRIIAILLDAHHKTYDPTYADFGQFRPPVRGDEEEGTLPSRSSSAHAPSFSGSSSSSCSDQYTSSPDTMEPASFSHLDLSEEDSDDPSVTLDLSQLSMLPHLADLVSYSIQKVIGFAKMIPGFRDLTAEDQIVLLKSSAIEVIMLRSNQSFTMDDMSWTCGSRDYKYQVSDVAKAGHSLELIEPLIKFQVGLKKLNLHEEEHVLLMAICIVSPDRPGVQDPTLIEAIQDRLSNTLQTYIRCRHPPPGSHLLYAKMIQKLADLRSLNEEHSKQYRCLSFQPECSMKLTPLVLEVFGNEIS
In short: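 Competition with [3H]1,25(OH)2D3 for receptor in high-speed supernatant of normal pig intestinal mucosa homogenate. Incubated 20 h at 4 °C, then dextran-coated charcoal phase separation. Relative affinity from the concentration displacing 50% of tracer, referenced to 1,25(OH)2D3 at 100%.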

[2] = system: Keratinocyte cell line; test: Inhibition of human skin keratinocyte proliferation relative to 1,25(OH)2D3 (100); type: functional
In short: (§1)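 Human foreskin keratinocytes isolated by overnight Dispase digestion and grown in serum-free keratinocyte medium with pituitary extract and EGF. Seeded at 5×10^3 cells/well in medium without insulin. After 1 day, serial dilutions added in ethanol (<0.2% final) for 72 h. Then [3H]thymidine 1 μCi/well for 2 h and incorporation counted.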

[3] = system: Mus musculus; test: Hypercalcemic effect by daily sc injection of compound was measured as serum calcium concentration in vitamin D-replete normal NMRI mice relative to 1,25(OH)2D3 (100); type: functional
In short: (§2)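 Vitamin D-replete normal NMRI mice given compound or solvent by daily subcutaneous injection for 7 consecutive days. Serum calcium concentration used as the read-out.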

[4] = system: MCF7; test: Antiproliferative activity on MCF-7 cells relative to 1,25(OH)2D3 (100); type: functional, Homo sapiens
In short: (§3)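 MCF-7 cells grown in DMEM/F12 with 10% heat-inactivated FCS, glutamine, penicillin and streptomycin, 37 °C, 5% CO2. Seeded at 5×10^3 cells/well. Compounds added after 24 h and incubated 72 h. Then 1 μCi [3H]thymidine per well for 4 h, cells harvested and radioactivity counted. Triplicate cultures. Activity expressed relative to 1,25(OH)2D3 set at 100.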

[5] = system: HL-60; test: In vitro induction of cell differentiation in HL-60 cells relative to 1,25(OH)2D3 (100); type: functional, Homo sapiens
In short: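 HL-60 cells seeded at 4×10^4 cells/mL in RPMI 1640 with 20% FCS and gentamycin, 37 °C, 5% CO2. Compounds added in ethanol (final <0.2%) one day later, then cultured 4 days. Differentiation read as NBT reduction: 1×10^6 cells/mL mixed with PMA (200 ng/mL) and NBT ([…]), 30 min at 37 °C. Formazan-positive cells counted by hemacytometer.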

[6] = target: T2, Vitamin D-binding protein (Homo sapiens) (UniProt P02774); test: Binding affinity for human vitamin D binding protein (hDBP) relative to 1,25(OH)2D3 (100)
T2 sequence (whole entry): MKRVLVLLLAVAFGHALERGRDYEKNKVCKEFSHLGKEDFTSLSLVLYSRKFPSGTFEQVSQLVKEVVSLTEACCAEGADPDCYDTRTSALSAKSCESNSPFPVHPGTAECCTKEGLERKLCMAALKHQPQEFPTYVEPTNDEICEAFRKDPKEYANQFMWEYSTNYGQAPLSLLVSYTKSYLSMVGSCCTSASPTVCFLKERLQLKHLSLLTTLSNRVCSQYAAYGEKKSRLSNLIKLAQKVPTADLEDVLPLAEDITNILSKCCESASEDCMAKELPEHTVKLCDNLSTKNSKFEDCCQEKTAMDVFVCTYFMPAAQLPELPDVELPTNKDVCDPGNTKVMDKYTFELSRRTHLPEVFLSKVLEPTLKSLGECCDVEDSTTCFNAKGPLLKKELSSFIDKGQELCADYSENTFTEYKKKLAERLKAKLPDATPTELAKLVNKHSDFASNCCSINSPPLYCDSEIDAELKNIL
In short: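 Competition with [3H]1,25(OH)2D3 for human serum DBP (0.18 μM), purified by affinity chromatography. Ligands added in 5 μL ethanol. Incubated 3 h at 4 °C in 0.01 M Tris-HCl with 0.154 M NaCl, pH 7.4. Bound and free separated with cold dextran-coated charcoal. Activity expressed relative to 1,25(OH)2D3 set at 100.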

[7] = system: Gallus gallus; test: In Vivo evaluation for the calcemic activity in vitamin D-replete normal in ICA chick; type: functional
[8] = target: T3, Vitamin D-binding protein (Rattus norvegicus) (UniProt P04276); test: Binding affinity for rat vitamin D binding protein (DBP) relative to 1,25(OH)2D3 (100)
T3 sequence (whole entry): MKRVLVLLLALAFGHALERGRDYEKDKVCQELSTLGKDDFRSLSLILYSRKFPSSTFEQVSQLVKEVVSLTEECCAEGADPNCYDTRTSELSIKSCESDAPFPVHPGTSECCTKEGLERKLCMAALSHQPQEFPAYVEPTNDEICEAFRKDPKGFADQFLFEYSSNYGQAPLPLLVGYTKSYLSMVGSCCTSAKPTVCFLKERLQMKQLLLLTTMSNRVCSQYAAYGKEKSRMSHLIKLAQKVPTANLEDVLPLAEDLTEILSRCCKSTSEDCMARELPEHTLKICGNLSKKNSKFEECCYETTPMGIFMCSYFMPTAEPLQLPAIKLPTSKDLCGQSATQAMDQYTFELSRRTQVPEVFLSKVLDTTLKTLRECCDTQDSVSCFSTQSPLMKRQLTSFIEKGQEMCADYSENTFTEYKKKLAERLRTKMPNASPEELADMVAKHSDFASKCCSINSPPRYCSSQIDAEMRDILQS

[9] = system: Keratinocyte cell line; test: In vitro proliferative activity on keratinocyte cells; type: functional, Homo sapiens; in short: as §1
[10] = system: Mus musculus; test: In Vivo evaluation for the calcemic activity in vitamin D-replete normal in NMRI mice; type: functional; in short: as §2
[11] = target: T3, Vitamin D-binding protein (Rattus norvegicus); test: Binding affinity for rat Vitamin D binding protein
[12] = system: MCF7; test: In vitro cell proliferative activity on MCF-7 cells; type: functional, Homo sapiens; in short: as §3

SMILES | Relative binding affinity [1] | Relative binding affinity [6] | Relative binding affinity [8] | Relative activity [2] | Hypercalcemic activity relative to 1,25(OH)2D3 (=100) [3] | Relative activity [4] | Relative activity [5] | ICA [7] | other results
C[C@H]([C@@H](C)CCCC(C)(C)O)[C@@]1(C)CCC/C(=C\C=C2C[C@@H](O)C[C@H](O)C2)C1 | 10 | 0 | – | 80 | 0.25 | 40 | 10 | – | –
C[C@H](CCCC(C)(C)O)[C@H](C)[C@@]1(C)CCC/C(=C\C=C2C[C@@H](O)C[C@H](O)C2)C1 | 8 | 0 | – | 60 | 0.25 | 75 | 75 | – | –
C=C1/C(=C\C=C2/CCC[C@]3(C)[C@@H]([C@H](C)[C@@H](C)CCC(C)(C)O)CC[C@@H]23)C[C@@H](O)C[C@@H]1O | 33 | – | 67 | – | – | – | 100 | 50 | –
C[C@@H](CCCC(C)(C)O)[C@H](C)[C@@]1(C)CCC/C(=C\C=C2C[C@@H](O)C[C@H](O)C2)C1 | 9 | 0 | – | 85 | 25 | 90 | 70 | – | –
C[C@H](CCCC(C)(C)O)[C@H]1CC[C@H]2/C(=C/C=C3C[C@@H](O)C[C@H](O)C3)CCC[C@]12C | 30 | 48 | – | – | 0.3 | – | 90 | – | –
C=C1/C(=C/C=C2/CCC[C@]3(C)C([C@H](C)CC#CC(C)(C)O)=CC[C@@H]23)C[C@@H](O)C[C@@H]1O | 85 | 0 | – | – | 8 | – | 950 | – | –
C=C1/C(=C\C=C2/CCC[C@]3(C)[C@@H]([C@H](C)CCCC(C)(C)O)CC[C@@H]23)C[C@@H](O)C[C@@H]1O [CALCITRIOL] | – | – | – | – | – | – | – | 100 | Binding affinity [1]: 100; Activity [9]: 100; Ca2+ serum [10]: 100; Binding affinity [11]: 100; Activity [12]: 100; Activity [5]: 100; Binding affinity [6]: 100
C[C@H](CCCC(C)(C)O)[C@@H](C)[C@@]1(C)CCC/C(=C\C=C2C[C@@H](O)C[C@H](O)C2)C1 | 45 | 3 | – | 5000 | 13 | 2000 | 1000 | – | –

Second part, led by results:

Relative binding affinity [1] | Relative binding affinity [6] | Relative binding affinity [8] | SMILES | Relative activity [2] | Hypercalcemic activity relative to 1,25(OH)2D3 (=100) [3] | Relative activity [4] | Relative activity [5] | ICA [7] | other results
88 | 0.2 | – | C=C1/C(=C\C=C2/CCC[C@]3(C)[C@@H]([C@@H](C)CCCC(C)(C)O)CC[C@@H]23)C[C@@H](O)C[C@@H]1O | – | 800 | – | 3000 | – | –
2000 | – | 0.25 | C=C1/C(=C\C=C2/CCC[C@]3(C)[C@@H]([C@@H](C)[C@H](C)CCC(C)(C)O)CC[C@@H]23)C[C@@H](O)C[C@@H]1O | – | – | – | 11900 | 50 | –
1 | – | 0.25 | C=C1/C(=C\C=C2/CCC[C@]3(C)[C@@H]([C@@H](C)[C@@H](C)CCC(C)(C)O)CC[C@@H]23)C[C@@H](O)C[C@@H]1O | – | – | – | 8 | 0.1 | –
18 | 0 | – | C=C1/C(=C\C=C2/CCC[C@]3(C)[C@@H]([C@H](C)OCCC(C)(C)O)CC[C@@H]23)C[C@@H](O)C[C@@H]1O [MAXACALCITOL] | – | 0.3 | – | 197 | – | –
1.7 | – | 0.45 | C=C1/C(=C\C=C2/CCC[C@]3(C)[C@@H]([C@H](C)[C@H](C)CCC(C)(C)O)CC[C@@H]23)C[C@@H](O)C[C@@H]1O | – | – | – | 1.3 | 25 | –
